The source made the active and inactive calls. The rule behind the calls is not given here.
Columns and labels:
[1] = Binding affinity to MPTP assessed as upfield shift resonance at 1.2 equivalents of compound by 1H NMR analysis
[2] = Binding affinity to MPTP by ESI-MS analysis
[3] = Binding affinity to MPP+ assessed as upfield shift resonance at 1.2 equivalents of compound by 1H NMR analysis
Danio rerio [4] = organism: Danio rerio; test: Neuroprotective activity against MPTP-induced tyrosine hydroxylase deficiency in zebrafish larval brain assessed as tyrosine hydroxylase viability in neuron at 100 uM after 48 hrs by immunofluorescence assay (reference value: 49.93 +/- 5.26%); assay type: functional
Danio rerio [5] = organism: Danio rerio; test: Neurotoxicity in zebrafish model of MPTP-induced tyrosine hydroxylase defeciency assessed as phenotypic changes at 100 uM after 48 hrs by immunofluorescence assay; assay type: organism-based; settings: in vivo
[6] = Binding affinity to MPTP at 0.5 equivalents of compound by 1H NMR analysis
[7] = Binding affinity to MPP+ in PBS buffer solution at pH 7.4 by UV-vis titration method
In short: (§1)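 UV-vis titration in 0.01 M PBS, pH 7.4: host added in increasing amounts to the guest solution. Guest absorbance followed at 242 nm, plotted against host concentration and fitted by nonlinear least squares to a 1:1 model to give Ka.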

[8] = Neurotoxicity in zebrafish larvae assessed as tyrosine hydroxylase viability in neuron at 100 uM after 48 hrs by immunofluorescence assay relative to control; assay type: organism-based, Danio rerio; settings: tyrosine hydroxylase-positive neurons, read-out: Activity
[9] = Binding affinity to MPTP in PBS buffer solution at pH 7.4 by UV-vis titration method; in short: as §1
Danio rerio [10] = organism: Danio rerio; test: Neuroprotective activity against MPTP-induced locomotion defeciency in zebrafish larvae assessed as swimming distance at 100 uM incubated for 5 days measured for 45 mins by automated video tracking system based method (reference value: 1368.76 +/- 404.62 cm); assay type: functional
Danio rerio [11] = organism: Danio rerio; test: Neurotoxicity in zebrafish larvae assessed as swimming distance at 100 uM incubated for 5 days measured for 45 mins by automated video tracking system based method (reference value: 3773.21 +/- 386.24 cm); assay type: ADME, organism-based; settings: in vivo
[12] = Binding affinity to MPP+ by ESI-MS analysis

Activity [1]: < 1 ppm
Activity [2]: Active
Activity [3]: Active
Activity [6]: Active
Ka [7]: 1.05 ×10⁵ /M
Ka [9]: 4.8 ×10⁴ /M
Activity [12]: Active
Compound: O=C1N2CN3C(=O)N4CN5C(=O)N6CN7C(=O)N8CN9C(=O)N%10CN%11C(=O)N%12CN%13C(=O)N%14CN1[C@H]1[C@@H]2N2CN%15C(=O)N(CN%16C(=O)N(CN%17C(=O)N(CN%18C(=O)N(CN%19C(=O)N(CN%20C(=O)N(CN1C2=O)[C@H]%14[C@@H]%20%13)[C@H]%12[C@@H]%19%11)[C@H]%10[C@@H]%189)[C@H]8[C@@H]%177)[C@H]6[C@@H]%165)[C@H]4[C@@H]%153
Activity (Danio rerio [4]): 79.44%
Activity (Danio rerio [5]): Non-toxic
viability at 48 h, 100 µM [8]: 91%
Activity (Danio rerio [10]): 3487.02 cm
Activity (Danio rerio [11]): 4167.89 cm
